Among the data in ChEMBL document CHEMBL1157235, “Lupane and oleanane triterpenoids from the cones of Liquidamber styraciflua” (2006) are EC50 and Activity values, retold here.

The subject of assay [1] is A549. As to the kind of experiment: Cytotoxicity against human A549 cells after 72 hrs by MTT assay. Type of assay: functional. The settings on record: A549, 72 h, read-out: ED50 (the source's name). The procedure, abridged:
(§1)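 Cells were grown in RPMI-1640 with 10% FBS at 37 °C under humidified 5% CO2 and seeded at 1 × 10^4 cells/well with compounds for 72 h. MTT (5 mg/mL stock) was then added for 4 h at 37 °C. Formazan was solubilized with acidic SDS (0.02 N HCl in 20% SDS), and absorbance was read at 570 nm against a 620 nm reference.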
On the technique in general: Tetrazolium dyes change colour on reduction, which living cells bring about.

Assay [2] relates to P388. Kind of assay: Cytotoxicity against mouse P388 cells after 72 hrs by MTT assay. Format: functional. The settings on record: P388, 72 h, read-out: ED50 (the source's name). The procedure, abridged:
as §1

The subject of assay [3] is A549. Kind of assay: Cytotoxicity against human A549 cells at 40 uM after 72 hrs by MTT assay. Type of assay: functional, cell-based.
The test system of assay [4] is P388. Kind of assay: Cytotoxicity against mouse P388 cells at 40 uM after 72 hrs by MTT assay. Type of assay: functional, cell-based.

The source made the active and inactive calls. No cut-off for these calls is given here.

For the compound `C=C(C)[C@@H]1CC[C@]2(C(=O)O)CC[C@]3(C)[C@H](CC[C@@H]4[C@]56CC[C@@](O)(OC5)C(C)(C)[C@@H]6CC[C@]43C)[C@@H]12`, the EC50 in assay [1] was 29.9 µM; in assay [2], 22.3 µM.

With `CC(=O)[C@@H]1CC[C@]2(C(=O)O)CC[C@]3(C)[C@H](CC[C@@H]4[C@@]5(C)CCC(=O)C(C)(C)[C@@H]5[C@H](O)C[C@]43C)[C@@H]12`, the result in assay [3] and in assay [4] was inactive. For `C=C(C)[C@@H]1CC[C@]2(C(=O)O)CC[C@]3(C)[C@@H](CC[C@@H]4[C@@]5(C)CCC(=O)C(C)(C)[C@@H]5[C@H](O)C[C@]43C)[C@@H]12`, the EC50 in assay [1] was not below 40 µM; in assay [2], 32.7 µM. As for `C=C(CO)[C@@H]1CC[C@]2(C(=O)O)CC[C@]3(C)[C@H](CC[C@@H]4[C@@]5(C)CCC(=O)C(C)(C)[C@@H]5[C@H](O)C[C@]43C)[C@@H]12`, the result in assay [3] and in assay [4] was inactive. For `COc1cc([C@@H]2c3cc4c(cc3[C@@H](O[C@@H]3O[C@@H]5CO[C@@H](C)O[C@H]5[C@H](O)[C@H]3O)[C@H]3COC(=O)[C@H]23)OCO4)cc(OC)c1O` [ETOPOSIDE], the EC50 in assay [1] turned out to be 3.76 µM. For `CC(=O)OC[C@]12CC[C@@H](O)C(C)(C)C1CC[C@]1(C)[C@@H]2CC=C2[C@@H]3CC(C)(C)CC[C@]3(C(=O)O)CC[C@]21C` (stereo not given in full), the EC50 in assay [1] came to 13.3 µM; in assay [2], 28.2 µM.

As to `CC1(C)CC[C@]2(C(=O)O)CC[C@]3(C)C(=CC[C@@H]4[C@@]5(C)CCC(=O)C(C)(C)[C@@H]5[C@H](O)C[C@]43C)[C@@H]2C1`, the EC50 in assay [1] was found to be 33.5 µM; in assay [2] it was 18.5 µM. For `CC1(C)CC[C@]2(C(=O)O)CC[C@]3(C)C(=CC[C@@H]4[C@]56CC[C@@](O)(OC5)C(C)(C)[C@@H]6CC[C@]43C)[C@@H]2C1` [LANTANOLIC ACID] the same measures were 26.5 µM and 24 µM.
